In ChEMBL document CHEMBL1152490, “SAR study of clubbed [1,2,4]-triazolyl with fluorobenzimidazoles as antimicrobial and antituberculosis agents” (Eur J Med Chem, 2009):
Values after ≈ are worked out from the molar mass of the structure shown.

How the values were obtained:
[1] = tested on: Mycobacterium tuberculosis; test: Antitubercular activity against Mycobacterium tuberculosis H37Rv by microplate alamar blue assay; type: functional
In short: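 Compounds active in the primary screen were retested at lower concentrations against M. tuberculosis H37Rv by microplate Alamar Blue assay. MIC taken as the lowest concentration giving a 95% fall in fluorescence relative to controls. Rifampin was the reference compound.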

[2] = tested on: Salmonella enterica subsp. enterica; test: Antimicrobial activity against Salmonella typhosa after 24 hrs by agar well diffusion assay; type: functional, Salmonella enterica subsp. enterica serovar Typhi
In short: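 Agar well diffusion, modified; wells punched with a 10 mm sterile borer. Test compounds applied on impregnated sterile disks at concentrations of 0.5% to 1.0%, with gentamycin as reference standard. Plates incubated at 24–28 °C for 24 h, then bacterial inhibition scored.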

[3] = tested on: Staphylococcus aureus; test: Antimicrobial activity against Staphylococcus aureus after 24 hrs by agar well diffusion assay; type: functional
In short: (§1)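 Agar well diffusion with modifications, gentamycin as reference standard. Wells 10 mm in diameter punched in agar plates with a sterile steel borer. Strains were kept on agar medium. Compounds were dissolved and applied at 0.5% to 1.0%. Incubation at 24–28 °C for 24 h, then bacterial inhibition was scored.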

[4] = tested on: Escherichia coli; test: Antimicrobial activity against Escherichia coli after 24 hrs by agar well diffusion assay; type: functional; in short: as §1
[5] = tested on: Mycobacterium tuberculosis; test: Antitubercular activity against Mycobacterium tuberculosis H37Rv at 6.25 […] by microplate alamar blue assay; type: functional
In short: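 M. tuberculosis H37Rv (ATCC 27294) in BACTEC 12B medium, primary screen by broth microdilution microplate Alamar Blue assay at a single concentration of […]. Fluorescent compounds were tested instead in the BACTEC 460 radiometric system.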

[6] = tested on: Pseudomonas aeruginosa; test: Antimicrobial activity against Pseudomonas aeruginosa after 24 hrs by agar well diffusion assay; type: functional; in short: as §1
[7] = Cytotoxicity against african green monkey Vero C1008 cells at 6.25 to 50 µg/ml by neutral red uptake assay; type: cell-based; conditions: chlorocebus sabaeus

With Fc1cccc(Cn2c(-c3ccc(-n4cncn4)cc3)nc3c(F)cc(F)cc32)c1 as the molecule, how does the MIC [1] read?
The MIC was 0.36 µg/mL (≈ 0.888 µM).

What about the “inhibition zone (IZ)” value [2] of the same molecule?
Its value is 24 mm.

And the “inhibition zone (IZ)” value [3]?
The value was 29 mm.

And the “inhibition zone (IZ)” value [4]?
Its value is 22 mm.

And the “growth inhibition (GI)” value [5]?
Its value is 96%.

And the “inhibition zone (IZ)” value [6]?
The value was 26 mm.

And the Activity [7]?
The Activity was “Non-toxic”.

Which MIC [1] does the source give for Cn1c(-c2ccc(-n3cncn3)cc2)nc2c(F)cc(F)cc21 here?
Its MIC is < 6.25 µg/mL.

And the “inhibition zone (IZ)” value [2]?
Its value is 19 mm.

What about the “inhibition zone (IZ)” value [3] of the same molecule?
Its value is 28 mm.

And the “inhibition zone (IZ)” value [4]?
The value was 21 mm.

What about the “inhibition zone (IZ)” value [6] of the same molecule?
The value was 26 mm.

What about the Activity [7] of the same molecule?
The Activity was “Non-toxic”.

Which MIC [1] does the source give for COc1cccc(Cn2c(-c3ccc(-n4cncn4)cc3)nc3c(F)cc(F)cc32)c1 here?
Its MIC is 3.13 µg/mL (≈ 7.5 µM).

What about the “inhibition zone (IZ)” value [2] of the same molecule?
The value was 21 mm.

What about the “inhibition zone (IZ)” value [3] of the same molecule?
The value was 24 mm.

What about the “inhibition zone (IZ)” value [4] of the same molecule?
Its value is 22 mm.

And the “growth inhibition (GI)” value [5]?
Its value is 96%.

What about the “inhibition zone (IZ)” value [6] of the same molecule?
The value was 22 mm.

What about the Activity [7] of the same molecule?
The Activity was “Non-toxic”.

What does the source list for Cc1cccc(Cn2c(-c3ccc(-n4cncn4)cc3)nc3c(F)cc(F)cc32)c1?
MIC [1]: < 6.25 µg/mL; inhibition zone (IZ) [2]: 16 mm; inhibition zone (IZ) [3]: 21 mm; inhibition zone (IZ) [4]: 18 mm; inhibition zone (IZ) [6]: 18 mm; Activity [7]: Non-toxic

What does the source list for CCn1c(-c2ccc(-n3cncn3)cc2)nc2c(F)cc(F)cc21?
MIC [1]: < 6.25 µg/mL; inhibition zone (IZ) [2]: 14 mm; inhibition zone (IZ) [3]: 23 mm; inhibition zone (IZ) [4]: 16 mm; inhibition zone (IZ) [6]: 18 mm; Activity [7]: Non-toxic

What does the source list for N#CCn1c(-c2ccc(-n3cncn3)cc2)nc2c(F)cc(F)cc21?
MIC [1]: 1.56 µg/mL (≈ 4.64 µM); inhibition zone (IZ) [2]: 20 mm; inhibition zone (IZ) [3]: 27 mm; inhibition zone (IZ) [4]: 24 mm; growth inhibition (GI) [5]: 96%; inhibition zone (IZ) [6]: 26 mm; Activity [7]: Non-toxic

With CCCn1c(-c2ccc(-n3cncn3)cc2)nc2c(F)cc(F)cc21 as the molecule, how does the MIC [1] read?
The MIC was < 6.25 µg/mL.

And the “inhibition zone (IZ)” value [2]?
The value was 19 mm.

What about the “inhibition zone (IZ)” value [3] of the same molecule?
The value was 21 mm.

And the “inhibition zone (IZ)” value [4]?
Its value is 18 mm.

What about the “inhibition zone (IZ)” value [6] of the same molecule?
Its value is 23 mm.

What about the Activity [7] of the same molecule?
The Activity was “Non-toxic”.

What does the source list for Cc1ccccc1Cn1c(-c2ccc(-n3cncn3)cc2)nc2c(F)cc(F)cc21?
MIC [1]: < 6.25 µg/mL; inhibition zone (IZ) [2]: 14 mm; inhibition zone (IZ) [3]: 19 mm; inhibition zone (IZ) [4]: 18 mm; inhibition zone (IZ) [6]: 21 mm; Activity [7]: Non-toxic

What does the source list for Fc1cc(F)c2nc(-c3ccc(-n4cncn4)cc3)n(Cc3cccc(Cl)c3)c2c1?
MIC [1]: 0.58 µg/mL (≈ 1.37 µM); inhibition zone (IZ) [2]: 18 mm; inhibition zone (IZ) [3]: 26 mm; inhibition zone (IZ) [4]: 19 mm; growth inhibition (GI) [5]: 96%; inhibition zone (IZ) [6]: 22 mm; Activity [7]: Non-toxic

Which results are given for Fc1cc(F)c2nc(-c3ccc(-n4cncn4)cc3)n(Cc3cccc(C(F)(F)F)c3)c2c1?
MIC [1]: < 6.25 µg/mL; inhibition zone (IZ) [2]: 18 mm; inhibition zone (IZ) [3]: 22 mm; inhibition zone (IZ) [4]: 20 mm; inhibition zone (IZ) [6]: 21 mm; Activity [7]: Non-toxic

What does the source list for C#CCn1c(-c2ccc(-n3cncn3)cc2)nc2c(F)cc(F)cc21?
MIC [1]: 3.13 µg/mL (≈ 9.33 µM); inhibition zone (IZ) [2]: 24 mm; inhibition zone (IZ) [3]: 25 mm; inhibition zone (IZ) [4]: 21 mm; growth inhibition (GI) [5]: 96%; inhibition zone (IZ) [6]: 23 mm; Activity [7]: Non-toxic

Which MIC [1] does the source give for Fc1cc(F)c2nc(-c3ccc(-n4cncn4)cc3)n(Cc3ccccc3)c2c1 here?
Its MIC is < 6.25 µg/mL.

And the “inhibition zone (IZ)” value [2]?
The value was 13 mm.

What about the “inhibition zone (IZ)” value [3] of the same molecule?
Its value is 19 mm.

What about the “inhibition zone (IZ)” value [4] of the same molecule?
The value was 15 mm.

And the “inhibition zone (IZ)” value [6]?
The value was 20 mm.

What about the Activity [7] of the same molecule?
The Activity was “Non-toxic”.

With C=CCn1c(-c2ccc(-n3cncn3)cc2)nc2c(F)cc(F)cc21 as the molecule, how does the MIC [1] read?
The MIC was < 6.25 µg/mL.

And the “inhibition zone (IZ)” value [2]?
Its value is 23 mm.

What about the “inhibition zone (IZ)” value [3] of the same molecule?
Its value is 20 mm.

And the “inhibition zone (IZ)” value [4]?
The value was 23 mm.

What about the “inhibition zone (IZ)” value [6] of the same molecule?
Its value is 22 mm.

What about the Activity [7] of the same molecule?
Its Activity is “Non-toxic”.

Which MIC [1] does the source give for CO[C@H]1/C=C/O[C@@]2(C)Oc3c(C)c(O)c4c(O)c(c(/C=N/N5CCN(C)CC5)c(O)c4c3C2=O)NC(=O)/C(C)=C\C=C\[C@H](C)[C@H](O)[C@@H](C)[C@@H](O)[C@@H](C)[C@H](OC(C)=O)[C@@H]1C [RIFAMPIN] here?
The MIC was 0.015 µg/mL (≈ 0.0182 µM).

And the “growth inhibition (GI)” value [5]?
The value was 96%.

With Cc1ccc(S(=O)(=O)n2c(-c3ccc(-n4cncn4)cc3)nc3c(F)cc(F)cc32)cc1 as the molecule, how does the MIC [1] read?
Its MIC is < 6.25 µg/mL.

What about the “inhibition zone (IZ)” value [2] of the same molecule?
Its value is 16 mm.

And the “inhibition zone (IZ)” value [3]?
Its value is 14 mm.

What about the “inhibition zone (IZ)” value [4] of the same molecule?
The value was 16 mm.

And the “inhibition zone (IZ)” value [6]?
Its value is 12 mm.

What about the Activity [7] of the same molecule?
The Activity was “Non-toxic”.

With Fc1ccc(Cn2c(-c3ccc(-n4cncn4)cc3)nc3c(F)cc(F)cc32)cc1 as the molecule, how does the MIC [1] read?
Its MIC is 3.13 µg/mL (≈ 7.72 µM).

And the “inhibition zone (IZ)” value [2]?
Its value is 21 mm.

What about the “inhibition zone (IZ)” value [3] of the same molecule?
The value was 25 mm.

What about the “inhibition zone (IZ)” value [4] of the same molecule?
The value was 19 mm.

And the “growth inhibition (GI)” value [5]?
The value was 96%.

And the “inhibition zone (IZ)” value [6]?
Its value is 23 mm.

And the Activity [7]?
Its Activity is “Non-toxic”.

What does the source list for GENTAMICIN?
inhibition zone (IZ) ([2]; Salmonella enterica subsp. enterica serovar Typhi): 30 mm; inhibition zone (IZ) [4]: 31 mm
